Experimental data published in paper PMC3319156 (Journal of Medicinal Chemistry, 2011).
Blank lines part the entries; values can stand above or below the compound they belong to.

Key:
[1] = tested on: cultured melanoma, breast, prostate, and pancreatic tumor cell lines; conditions: cited from earlier work
Tyr705 of Stat3 [2] = target: T1, Tyr705 of Stat3 (Homo sapiens, UniProt P40763); conditions: MDA-MB-468; cited from earlier work
Tyr705 of Stat3 [3] = target: T1, Tyr705 of Stat3; test: Inhibition of constitutive Stat3 Tyr705 phosphorylation in MDA-MB-468 cells; format: cell-based; conditions: for time at which pStat3 formation was completely inhibited / time for which complete inhibition of pStat3 was sustained: MDA-MB-468, single dose of 5 µM
Procedure, shortened: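 MDA-MB-468 cells (4 × 10^5/well) were grown overnight in DMEM with 10% FCS. Prodrug was given from a 10 mM DMSO stock prepared fresh, for 2 h, or over a time course. After ice-cold PBS washes, cells were lysed (Hepes pH 7.4, Triton X-100, NaF, vanadate, protease inhibitors). 12 µg protein went on 8% SDS-PAGE/PVDF with 5% BSA block. Blots were probed for pStat3 Y705 by ECL, stripped at 50°C, and reprobed for total Stat3.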

pTyr705 Stat3 = pTyr705 Stat3 (Homo sapiens, UniProt P40763); format: cell-based; conditions: MDA-MB-468, 5 µM, 2 h
Procedure, shortened: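 MDA-MB-468 cells on slides were given DMSO or 5 µM test compound for 2 h. Cells were fixed in 4% paraformaldehyde, permeabilized with 0.5% Triton X-100 and blocked with 3% BSA. Staining used anti-pTyr705 Stat3 and an Alexa Fluor 594 secondary. Confocal imaging used identical microscope settings throughout.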

Tyr694 of Stat5 = test: Stat5 Tyr694 phosphorylation in MDA-MB-468 cells; format: cell-based; conditions: for Stat5 phosphorylation: MDA-MB-468, 5 µM, 1.5 h then EGF 30 min
survivin [4] = test: Expression of survivin in HCC-827 cells; format: cell-based; conditions: HCC-827 lung line, 5 µM
MDA-MB-468 cells = test: Cytotoxicity to MDA-MB-468 cells, MTT assay; format: cell-based; conditions: MDA-MB-468, treated daily for three days
Procedure, shortened: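 MDA-MB-468 cells in DMEM with 10% FBS were plated at 1500 cells/well in triplicate, and the medium was changed the next day. Prodrug was dissolved fresh in ethanol to a 10 mM stock, diluted, and added. Further doses went into the same medium at 24 and 48 h, with final ethanol below 1%. Viability was read by MTT.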

cyclin D1 [5] = test: Expression of cyclin D1 in HCC-827 cells; format: cell-based; conditions: HCC-827, 5 µM
Stat3 [6] = target: T2, Stat3 (Homo sapiens, UniProt P40763); test: EGF-stimulated Stat3 phosphorylation in MDA-MB-468 cells; format: cell-based; conditions: MDA-MB-468, 5 µM, 1.5 h then EGF 30 min
Ser473 of Akt [7] = test: Akt Ser473 phosphorylation in HCC-827 NSCLC cells; format: cell-based
p38 MAPK = p38 MAPK phosphorylation in HCC-827 NSCLC cells; format: cell-based
Ser473 of Akt [8] = test: Akt Ser473 phosphorylation in MDA-MB-468 cells; format: cell-based; conditions: for Akt Ser473 phosphorylation: MDA-MB-468, 5 µM, 1.5 h then EGF 30 min
H528 = test: Growth inhibition of H528 NSCLC cells; format: cell-based; conditions: H528, 5–10 µM, data not shown
Stat3 [9] = target: T2, Stat3; test: Stat3 phosphorylation in HCC-827 non-small-cell lung cancer cells; format: cell-based; conditions: HCC-827, 5 µM
Bcl-xL = test: Expression of downstream gene Bcl-xL in MDA-MB-468 cells; format: cell-based; conditions: MDA-MB-468, 5 µM
cyclin D1 [10] = test: Expression of downstream gene cyclin D1 in MDA-MB-468 cells; format: cell-based; conditions: MDA-MB-468, 5 µM
Stat3 [11] = target: T2, Stat3; test: IL-6-stimulated Stat3 phosphorylation in HEY ovarian cancer cells; format: cell-based; conditions: 1.5 hour exposure then IL-6
Procedure, shortened: (§1)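 Hey, MeWo and A375 cells were seeded at 3 × 10^5 cells/well in RPMI1640 and cultured overnight, with a media change. Cells then received increasing test compound concentrations for 2 h. IL-6 at 10 ng/mL was present for the last 30 min. Lysates were blotted for pStat3 Y705 and total Stat3 as in the constitutive assay.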

Stat3 [12] = target: T2, Stat3; test: IL-6-stimulated Stat3 phosphorylation in MeWo melanoma cells; format: cell-based; conditions: 1.5 hour exposure then IL-6
Procedure, shortened: as §1

Stat3 [13] = target: T2, Stat3; test: IL-6-stimulated Stat3 phosphorylation in A375 melanoma cells; format: cell-based; conditions: A375, 1.5 hour exposure then IL-6
Procedure, shortened: as §1

survivin [14] = test: Expression of survivin in MDA-MB-468 cells; format: cell-based; conditions: MDA-MB-468 breast line, data not shown
[15] = tested on: Tyr861 of the focal adhesion kinase (FAK); test: Constitutive FAK Tyr861 phosphorylation in MDA-MB-468 cells; format: cell-based; conditions: for FAK Tyr861 phosphorylation: MDA-MB-468, 2 h treatment
Procedure, shortened: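 Constitutive signal, no stimulus: MDA-MB-468 cells were plated overnight in DMEM/10% FCS and given test compound from a 10 mM DMSO stock for 2 h. Cells were lysed in Hepes pH 7.4 detergent buffer with phosphatase and protease inhibitors. Protein was separated by SDS-PAGE, blotted to PVDF, blocked with 5% BSA, and probed for pTyr861 FAK and total FAK.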

Stat3 [16] = target: T2, Stat3; test: Constitutive Stat3 phosphorylation in SKOV3ip ovarian cancer cells; format: cell-based
Procedure, shortened: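 SKOV3-ip cells were seeded at 3 × 10^5 cells/well in McCoy's 5A medium and handled as for MDA-MB-468. Prodrug was added from a 10 mM DMSO stock made just before use, for 2 h. Cells were lysed in Hepes pH 7.4/Triton X-100 buffer with phosphatase and protease inhibitors. 12 µg protein was run on 8% SDS-PAGE, blotted for pStat3 Y705 by ECL, then stripped and reprobed for total Stat3.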

Tyr701 of Stat1 = target: T3, Tyr701 of Stat1 (Homo sapiens, UniProt P42224); test: IFNγ-stimulated Stat1 Tyr701 phosphorylation in MDA-MB-468 cells; format: cell-based; conditions: MDA-MB-468, 1.5 h then 30 min IFNγ
T3 sequence (P42224 1-750): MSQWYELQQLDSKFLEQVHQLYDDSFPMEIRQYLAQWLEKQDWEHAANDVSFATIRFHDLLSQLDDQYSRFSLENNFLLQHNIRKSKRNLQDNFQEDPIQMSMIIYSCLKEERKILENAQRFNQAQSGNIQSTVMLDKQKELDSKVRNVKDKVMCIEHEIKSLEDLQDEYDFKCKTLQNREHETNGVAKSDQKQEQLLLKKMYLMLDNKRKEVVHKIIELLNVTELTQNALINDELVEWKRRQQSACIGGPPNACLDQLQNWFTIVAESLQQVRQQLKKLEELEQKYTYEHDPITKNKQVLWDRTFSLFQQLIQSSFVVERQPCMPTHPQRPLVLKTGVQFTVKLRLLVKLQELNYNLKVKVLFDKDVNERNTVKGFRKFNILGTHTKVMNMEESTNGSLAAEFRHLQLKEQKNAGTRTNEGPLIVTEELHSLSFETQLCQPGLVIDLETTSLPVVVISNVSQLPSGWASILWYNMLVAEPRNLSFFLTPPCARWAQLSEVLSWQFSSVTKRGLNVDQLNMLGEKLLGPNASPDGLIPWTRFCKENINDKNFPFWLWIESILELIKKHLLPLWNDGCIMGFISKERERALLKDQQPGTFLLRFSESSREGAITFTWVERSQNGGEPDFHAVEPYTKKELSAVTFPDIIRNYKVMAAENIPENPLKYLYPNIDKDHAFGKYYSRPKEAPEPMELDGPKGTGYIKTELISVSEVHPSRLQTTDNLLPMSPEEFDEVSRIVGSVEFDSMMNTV
Procedure, shortened: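 MDA-MB-468 cells were prepared as for the Stat3 assay (plated overnight in DMEM/10% FCS) and exposed to increasing test compound concentrations for 1.5 h. Interferon γ was then added at 25 ng/mL for 30 min. Lysates were run on PAGE, blotted to PVDF, and probed for pTyr701 Stat1 and total Stat1 with chemiluminescent detection.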

Stat3 [17] = target: T2, Stat3; test: Inhibition of constitutive Stat3 phosphorylation in BT20 breast tumor cells; format: cell-based; conditions: screen
Tyr861 of FAK = conditions: tumor cells; cited from earlier work
[18] = MDA-MB-468, 25 µM, two hour treatment
[19] = MDA-MB-468, 2 h treatment, western blot

T2 sequence (P40763 whole entry): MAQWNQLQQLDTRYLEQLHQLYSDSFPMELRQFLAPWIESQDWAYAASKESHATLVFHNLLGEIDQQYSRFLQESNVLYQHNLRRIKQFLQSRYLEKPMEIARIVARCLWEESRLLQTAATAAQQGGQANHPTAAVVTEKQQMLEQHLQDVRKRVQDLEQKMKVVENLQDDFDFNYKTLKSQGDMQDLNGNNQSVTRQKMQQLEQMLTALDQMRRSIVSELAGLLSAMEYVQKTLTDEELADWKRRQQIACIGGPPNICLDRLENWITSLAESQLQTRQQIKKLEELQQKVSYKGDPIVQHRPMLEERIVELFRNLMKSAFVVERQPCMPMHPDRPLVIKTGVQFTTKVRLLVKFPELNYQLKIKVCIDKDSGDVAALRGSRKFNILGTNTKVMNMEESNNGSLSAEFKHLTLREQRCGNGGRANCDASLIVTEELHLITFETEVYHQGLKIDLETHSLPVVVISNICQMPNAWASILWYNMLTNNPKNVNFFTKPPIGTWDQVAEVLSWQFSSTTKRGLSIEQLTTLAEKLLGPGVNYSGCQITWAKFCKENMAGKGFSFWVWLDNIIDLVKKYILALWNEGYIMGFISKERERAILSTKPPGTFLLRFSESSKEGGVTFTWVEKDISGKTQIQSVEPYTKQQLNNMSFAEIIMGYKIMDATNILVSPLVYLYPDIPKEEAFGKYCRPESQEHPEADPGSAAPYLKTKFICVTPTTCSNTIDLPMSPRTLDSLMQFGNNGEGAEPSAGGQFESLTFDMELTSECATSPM
T1 sequence (P40763 whole entry): as above
Chain of pTyr705 Stat3 (P40763 whole entry): as above

Compound: Cc1cc(Nc2nc(N[C@@H](C)c3ncc(F)cn3)ncc2Cl)n[nH]1 [AZD1480]
- cytotoxicity at concentrations that completely eliminated Tyr705 phosphorylation [1]: not cytotoxic

Compound: CC(C)(C)c1nc2c3cc[nH]c(=O)c3c3cc(F)ccc3c2[nH]1 [P6]
- cytotoxicity at concentrations that completely eliminated Tyr705 phosphorylation [1]: not cytotoxic

Compound: CC(C)(C)C(=O)OCOP(=O)(OCOC(=O)C(C)(C)C)C(F)(F)c1ccc(/C=C/C(=O)N[C@H]2CCc3cccc4c3N(C2=O)[C@H](C(=O)N[C@@H](CCC(N)=O)C(=O)NCc2ccccc2)C4)cc1 [compound 3]
- concentration that completely inhibited constitutive phosphorylation of Stat3 Tyr705 (Tyr705 of Stat3 [2]): 10 µM
- effect on level of pStat3 (Tyr705 of Stat3 [3]; MDA-MB-468, 2 h, increasing concentrations): reduced the level of pStat3 in a dose-dependent manner

- pStat3 nuclear localization (pTyr705 Stat3): abrogated nuclear localization
- concentration at which pStat3 was completely inhibited (Tyr705 of Stat3 [3]; [19]): 0.5 µM
- concentration with noticeable inhibition of pStat3 (Tyr705 of Stat3 [3]; [19]): 0.1 µM
- time at which pStat3 formation was completely inhibited (Tyr705 of Stat3 [3]): 30 min
- time for which complete inhibition of pStat3 was sustained (Tyr705 of Stat3 [3]): 4 h
- increase in Stat3 phosphorylation induced by EGF (Stat3 [6]): completely inhibited
- duration of pStat3 inhibition (Stat3 [9]): at least 4 h
- pStat3 level at 24 h (Stat3 [9]; 24 h): had not returned to pretreatment levels
- IL-6-induced pStat3 formation (Stat3 [11]): inhibited pStat3 formation
- IL-6-induced pStat3 formation (Stat3 [12]): inhibited pStat3 formation
- IL-6-induced pStat3 formation (Stat3 [13]): inhibited pStat3 formation
- concentration at which constitutively activated Stat3 was completely inhibited (Stat3 [16]): 1 µM
- concentration of complete inhibition of Stat1 phosphorylation (Tyr701 of Stat1): 5 µM
Compound: C/C(=C\C(=O)N[C@H]1CCc2cccc3c2N(C1=O)[C@H](C(=O)N[C@H](C)CCC(N)=O)C3)c1ccc(C(F)(F)P(=O)(OCOC(=O)C(C)(C)C)OCOC(=O)C(C)(C)C)cc1 [compound 34, βMF2Pm(POM2)Cinn-Haic-Apa]
- Stat5 phosphorylation (Tyr694 of Stat5): not inhibited
- Stat5 phosphorylation at high concentration (Tyr694 of Stat5; [18]): inhibited phosphorylation
- expression of survivin (survivin [4]): reduced
- survival curves with daily dosing compared with single dose (MDA-MB-468 cells): little change in the survival curves
- expression of cyclin D1 (cyclin D1 [5]): not inhibited
- phosphorylation of Ser473 of Akt (Ser473 of Akt [7]): no effect
- phosphorylation of p38 MAPK (p38 MAPK): no effect
- Akt Ser473 phosphorylation (Ser473 of Akt [8]): do not inhibit Akt phosphorylation
- Akt phosphorylation at high concentration (Ser473 of Akt [8]; [18]): inhibited phosphorylation
- inhibition (H528): < 20%
- expression of Bcl-xL (Bcl-xL): No inhibition
- expression of cyclin D1 (cyclin D1 [10]): No inhibition
- expression of survivin (survivin [14]): reduced
- FAK phosphorylation at high concentration [15, 18]: inhibited phosphorylation
- FAK Tyr861 phosphorylation [15]: no reduction of Tyr861 phosphorylation

- ability to inhibit constitutive phosphorylation of Stat3 (Stat3 [17]): considerable potency
- concentration at which pStat3 was completely inhibited (Tyr705 of Stat3 [3]; [19]): 0.5 µM
- time at which pStat3 formation was completely inhibited (Tyr705 of Stat3 [3]): 30 min
- time for which complete inhibition of pStat3 was sustained (Tyr705 of Stat3 [3]): 4 h
- increase in Stat3 phosphorylation induced by EGF (Stat3 [6]): completely inhibited
- concentration of complete inhibition of Stat1 phosphorylation (Tyr701 of Stat1): 5 µM
Compound: CCCC[C@H](NC(=O)/C=C(\C)c1ccc(C(F)(F)P(=O)(OCOC(=O)C(C)(C)C)OCOC(=O)C(C)(C)C)cc1)C(=O)N1C[C@H]2C[C@H]2[C@H]1C(=O)N[C@@H](CCC(N)=O)C(C)OCc1ccccc1 (some centres unmarked) [compound 35]
- Stat5 phosphorylation (Tyr694 of Stat5): not inhibited
- survival curves with daily dosing compared with single dose (MDA-MB-468 cells): little change in the survival curves
- Akt Ser473 phosphorylation (Ser473 of Akt [8]): do not inhibit Akt phosphorylation
- inhibition (H528): < 20%
- FAK Tyr861 phosphorylation [15]: no reduction of Tyr861 phosphorylation

- ability to inhibit constitutive phosphorylation of Stat3 (Stat3 [17]): considerable potency
- concentration at which pStat3 was completely inhibited (Tyr705 of Stat3 [3]; [19]): 0.5 µM
- time at which pStat3 formation was completely inhibited (Tyr705 of Stat3 [3]): 30 min
- time for which complete inhibition of pStat3 was sustained (Tyr705 of Stat3 [3]): 4 h
- increase in Stat3 phosphorylation induced by EGF (Stat3 [6]): completely inhibited
- concentration of complete inhibition of Stat1 phosphorylation (Tyr701 of Stat1): 5 µM
Compound: CCCC[C@H](NC(=O)/C=C(\C)c1ccc(C(F)(F)P(=O)(OCOC(=O)C(C)(C)C)OCOC(=O)C(C)(C)C)cc1)C(=O)N1C[C@H]2C[C@H]2[C@H]1C(=O)N[C@H](C)CCC(N)=O [compound 37]
- Stat5 phosphorylation (Tyr694 of Stat5): not inhibited
- Akt Ser473 phosphorylation (Ser473 of Akt [8]): do not inhibit Akt phosphorylation
- FAK Tyr861 phosphorylation [15]: no reduction of Tyr861 phosphorylation

Compound: Cc1nc(Nc2ncc(C(=O)Nc3c(C)cccc3Cl)s2)cc(N2CCN(CCO)CC2)n1 [dasatinib]
- levels of Tyr861 phosphorylation on treatment (Tyr861 of FAK): decrease
